Experimental data: article PMC6357779 (Journal of biomolecular screening, 2013)
Where a SMILES comes first, the peptide text is derived from it. The star is where a group is joined. Cbz = O=C(OCc1ccccc1)*

What was measured:
[1] = test system: estrogen receptor (ERE-tk-luc reporter) in MCF-7 cells; assay: ERE-tk-luc luciferase transactivation assay in MCF-7 cells; format: cell-based, human; conditions: MCF-7, 10 μM compound, 24 h, RLU normalized to no compound added
[2] = molecular target: GFP-GRER chimera (N-terminus of the glucocorticoid receptor fused to the human ERα ligand binding domain) (Homo sapiens, UniProt P03372); assay: GFP-GRER nuclear translocation high-content imaging assay in 6020 cells; format: cell-based
[3] = test system: estradiol-mediated transactivation (ERE-tk-luc) in MCF-7 cells; assay: Estradiol competition transactivation luciferase reporter assay in MCF-7 cells; format: cell-based, human
In short: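 MCF-7 cells moved to phenol red–free DMEM with 10% charcoal-stripped FBS for 24 h, then plated at 100,000 cells/well (96-well). Next day each well was transfected with 200 ng ERE-tk-luc plasmid using Lipofectamine LTX. Cells then received 100 nM estradiol alone, test compound alone (100 nM), or estradiol plus 100 nM, 1 μM or 10 μM test compound. Bright-Glo luminescence was read, and RLU normalized to no-compound wells. Triplicates, three biological replicates.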

[4] = MCF-7, 100 nM estradiol + 10 μM compound

Sequence of GFP-GRER chimera (N-terminus of the glucocorticoid receptor fused to the human ERα ligand binding domain) (P03372 302-595, change not shown): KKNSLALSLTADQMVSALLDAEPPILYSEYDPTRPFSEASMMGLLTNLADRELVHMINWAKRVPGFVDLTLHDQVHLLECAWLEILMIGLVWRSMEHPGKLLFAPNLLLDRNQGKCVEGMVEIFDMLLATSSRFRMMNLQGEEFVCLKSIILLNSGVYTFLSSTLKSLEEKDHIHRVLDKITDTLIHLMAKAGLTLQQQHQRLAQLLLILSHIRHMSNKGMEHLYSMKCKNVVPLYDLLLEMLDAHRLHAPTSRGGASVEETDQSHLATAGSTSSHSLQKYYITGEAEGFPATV
Sequence of GFP-GRER chimera (N-terminus of the glucocorticoid receptor fused to the human ERα ligand binding domain) (P06536 1-565, change not shown, further chain): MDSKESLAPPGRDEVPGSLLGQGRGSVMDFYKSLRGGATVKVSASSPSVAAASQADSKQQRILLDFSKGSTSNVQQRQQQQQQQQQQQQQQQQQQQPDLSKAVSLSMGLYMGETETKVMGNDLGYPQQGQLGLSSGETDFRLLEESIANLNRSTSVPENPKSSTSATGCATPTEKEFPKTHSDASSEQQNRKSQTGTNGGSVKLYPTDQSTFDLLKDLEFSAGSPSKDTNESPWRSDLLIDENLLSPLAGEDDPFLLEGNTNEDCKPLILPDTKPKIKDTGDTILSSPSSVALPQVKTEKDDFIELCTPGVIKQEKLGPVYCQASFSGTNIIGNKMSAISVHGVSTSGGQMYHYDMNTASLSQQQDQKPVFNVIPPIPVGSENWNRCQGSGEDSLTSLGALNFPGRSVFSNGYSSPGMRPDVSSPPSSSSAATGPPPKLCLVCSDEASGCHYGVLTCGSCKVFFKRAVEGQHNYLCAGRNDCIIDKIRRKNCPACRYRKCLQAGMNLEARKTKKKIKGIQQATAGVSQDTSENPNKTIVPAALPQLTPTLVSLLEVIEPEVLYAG

| Compound | fold transactivation induction (transactivation potential) [1] | other results |
| --- | --- | --- |
| C[C@]12CC[C@@H]3c4ccc(O)cc4C[C@@H](CCCCCCCCC[S+]([O-])CCCC(F)(F)C(F)(F)F)[C@H]3[C@@H]1CC[C@@H]2O (stereo partly drawn) [ICI 182,780] | 0.24 |  |
| CC(C)C[C@@H](C=O)NC(=O)[C@H](CC(C)C)NC(=O)[C@H](CC(C)C)NC(=O)OCc1ccccc1 [MG132] (Cbz-Leu-Leu-Leu-aldehyde) | 0.61 | EC50 [2]: 192 nM |
| CC#C[C@]1(O)CC[C@H]2[C@@H]3CCC4=CC(=O)CCC4=C3[C@@H](c3ccc(N(C)C)cc3)C[C@@]21C [RU486] | 0.4 |  |
| CC(C)C[C@H](NC(=O)[C@H](Cc1ccccc1)NC(=O)c1cnccn1)B(O)O [bortezomib] | 0.78 | EC50 [2]: 37 nM; decrease in estradiol-mediated transactivation ([3]; MCF-7, 100 nM estradiol + 100 nM compound): 60%; decrease in estradiol-mediated transactivation ([3]; MCF-7, 100 nM estradiol + 1 μM compound): 54%; decrease in estradiol-mediated transactivation [3, 4]: 29% |
| O=C(c1ccc(OCCN2CCCCC2)cc1)c1c(-c2ccc(O)cc2)sc2cc(O)ccc12 [raloxifene] | 0.89 |  |
| CC/C(=C(\c1ccccc1)c1ccc(OCCN(C)C)cc1)c1ccccc1 [tamoxifen] |  | decrease in estradiol-mediated transactivation [3, 4]: 51% |
| tetrocarcin A [NSC 333856] | 1.34 |  |
